The values below come from ChEMBL document CHEMBL4627351, “Synthesis, biological evaluation and structure-activity relationships of 5-arylidene tetramic acids with antibacterial activity against methicillin-resistant Staphylococcus aureus” (Bioorg Med Chem Lett, 2020).

Data set [1] relates to Staphylococcus aureus. The data set is described as follows: Antibacterial activity against methicillin-resistant Staphylococcus aureus ATCC 43300 assessed as reduction in bacterial growth by CLSI protocol based broth microdilution method. Format: functional. Summed up:
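Dose-response broth assay in duplicate, 8 points from 0.25 to 32 µg/mL, against MRSA ATCC 43300, with a positive antibiotic control. MIC is the lowest concentration giving full growth inhibition, per CLSI guidelines.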
A general note: Dilution methods test growth across graded concentrations, often in twofold steps.

Data set [2] in a line: Cytotoxicity against human HEK293 cells. Format: cell-based.
The subject of data set [3] is Erythrocyte. The data set is described as follows: Hemolytic activity against human RBC. Format: ADME, cell-based.
Data set [4] has as its system Staphylococcus aureus. The data set is described as follows: Antibacterial activity against methicillin-resistant Staphylococcus aureus ATCC 43300 assessed as reduction in bacterial growth at 32 ug/ml by CLSI protocol based broth microdilution method relative to control. Format: functional. In outline: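 Primary single-concentration broth screen at 32 µg/mL in duplicate (n = 2) against MRSA ATCC 43300. Mean % growth inhibition was calculated relative to growth and media controls.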

≈ marks a conversion by molar mass, not a printed value.

Usually MIC stands for the lowest concentration found to suppress growth. Broadly, the CC50 is the concentration giving 50% cytotoxicity. As to `CCCCCCCCCC(=O)C1=C(O)/C(=C/c2ccccc2)N(C(C)=O)C1=O`, the minimal inhibitory concentration (MIC) in data set [1] amounted to 4 µg/mL (≈ 10.4 µM). In data set [2], this compound registered a CC50 greater than 32 µg/mL. The HC10 in data set [3] turned out to be 20.4 µg/mL.

Take `CCCCCCCC(=O)C1=C(O)/C(=C/c2ccccc2)N(C(C)=O)C1=O`: in data set [1], the MIC was found to be 4 µg/mL (≈ 11.3 µM). Moreover, in data set [2], the half-maximal cytotoxic concentration (CC50) was greater than 32 µg/mL. The compound further showed an HC10 in data set [3] greater than 32 µg/mL.

Consider `CCCCCCCCCCCCCC(=O)C1=C(O)/C(=C/c2ccccc2)N(C(C)=O)C1=O`, for which the MIC in data set [1] was determined as 4 µg/mL (≈ 9.1 µM). In data set [2], this compound returned a CC50 greater than 32 µg/mL. Also, the HC10 in data set [3] is greater than 32 µg/mL.

As for `CCCCCCCCCCCCCCCC(=O)C1=C(O)/C(=C/c2ccccc2)N(C(C)=O)C1=O`, in data set [1], the MIC was determined as 4 µg/mL (≈ 8.55 µM). In data set [2], this compound had a CC50 greater than 32 µg/mL. This compound also showed an HC10 in data set [3] greater than 32 µg/mL.

The term inhibition denotes the percentage by which the read-out fell short of the control. As for `CC(=O)C1=C(O)/C(=C/c2ccc(Cl)cc2)N(C(C)=O)C1=O`, the inhibition at 32 µg/mL in data set [4] is 45.1%.

Consider `CCCC(=O)C1=C(O)/C(=C/c2ccc(OC)cc2)N(C(C)=O)C1=O`, for which the MIC in data set [1] was 32 µg/mL (≈ 97.2 µM). This compound came in with a CC50 in data set [2] greater than 32 µg/mL. In addition, the HC10 in data set [3] is greater than 32 µg/mL. The inhibition at 32 µg/mL in data set [4] lay within 73.1 to 99.2%.

Take `CC(=O)C1=C(O)/C(=C/c2ccc(C(F)(F)F)cc2)N(C(C)=O)C1=O`: the MIC in data set [1] is greater than 32 µg/mL. In addition, the CC50 in data set [2] was greater than 32 µg/mL. In data set [3], this compound showed an HC10 greater than 32 µg/mL. In data set [4], the inhibition at 32 µg/mL turned out to be 61.7%.

As to `CC(=O)N1C(=O)C(C(=O)c2ccccc2)=C(O)/C1=C/c1ccccc1`, the inhibition at 32 µg/mL in data set [4] was 73.1 to 99.2%.

With `CC(=O)C1=C(O)/C(=C/c2ccc([N+](=O)[O-])cc2)N(C(C)=O)C1=O`, the inhibition at 32 µg/mL in data set [4] was 38.6%.

`CC(=O)C1=C(O)/C(=C/c2ccccc2)N(C(C)=O)C1=O`: the MIC in data set [1] was greater than 32 µg/mL. The CC50 in data set [2] is greater than 32 µg/mL. Besides, the HC10 in data set [3] was greater than 32 µg/mL. Moreover, the inhibition at 32 µg/mL in data set [4] was 22.9 to 25.5%.

Regarding `CCCC(=O)C1=C(O)/C(=C/c2ccccc2)N(C(C)=O)C1=O`, in data set [1], the MIC was found to be 32 µg/mL (≈ 107 µM). Further, the CC50 in data set [2] is greater than 32 µg/mL. The HC10 in data set [3] is greater than 32 µg/mL. Moreover, the inhibition at 32 µg/mL in data set [4] fell in the range of 73.1 to 99.2%.
